Each structure is given as a SMILES string. Non-standard residues stand in square brackets, D forms with d. Residues, ends and D or L forms follow the SMILES beside them. dPhe(4-Cl) = N[C@H](Cc1ccc(Cl)cc1)C(=O)O; dPhe(4-F) = N[C@H](Cc1ccc(F)cc1)C(=O)O; d2Nal = N[C@H](Cc1ccc2ccccc2c1)C(=O)O

What all share (format): functional
Experiment [1] concerns Rattus norvegicus. The experiment is described as follows: Evaluation of antagonistic potency by rat anti-ovulatory assay when administered in 50% propylene glycol / 0.9% saline vehicle. The procedure, abridged:
(§1)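 Rats with at least two normal 4-day estrous cycles (daily vaginal lavage cytology, at least 12 days) given the analogue subcutaneously in vehicle, 50% propylene glycol/0.9% saline or Mazola corn oil, at noon on proestrus or on diestrus II (24 h earlier). On expected estrus morning, oviducts examined for ovulated eggs. ED50 from percent ovulating versus log-dose, usually three or more dose groups, 10 animals per group.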

For experiment [2], the system named is Rattus norvegicus. Kind of experiment: Evaluation of antagonistic potency by rat anti-ovulatory assay when administered in 50% propylene glycol / 0.9% mazola corn oil vehicle. An outline of the steps: as §1
The species named for experiment [3] is Rattus norvegicus. Kind of experiment: Duration of anti-ovulatory activity was measured at noon on diestrus II and the vehicle was 50% propylene glycol /0.9 % mazola corn oil. The procedure, abridged: as §1
The species entered for experiment [4] is Rattus norvegicus. The experiment is described as follows: Duration of proestrus and the vehicle was 50% propylene glycol /0.9 % mazola corn oil. The procedure, abridged: as §1
The species entered for experiment [5] is Rattus norvegicus. Kind of experiment: Duration of anti-ovulatory activity was measured at noon on diestrus II and the vehicle was 50% propylene glycol /0.9 % saline. An outline of the steps:
as §1

For `CCNC(=O)[C@@H]1CCCN1C(=O)[C@H](CCCN=C(N)N)NC(=O)[C@H](CC(C)C)NC(=O)[C@@H](CCCN=C(N)N)NC(=O)[C@H](Cc1ccc(O)cc1)NC(=O)[C@H](CO)NC(=O)[C@@H](Cc1ccc2ccccc2c1)NC(=O)[C@@H](Cc1ccc(F)cc1)NC(=O)[C@@H]1CCCN1C(C)=O`, the ED50 in the experiment on Rattus norvegicus [1] is given as 32 ug injection-1.

`CCNC(=O)[C@@H]1CCCN1C(=O)[C@H](CCCN=C(N)N)NC(=O)[C@H](CC(C)C)NC(=O)[C@@H](Cc1ccc2ccccc2c1)NC(=O)[C@H](Cc1ccc(O)cc1)NC(=O)[C@H](CO)NC(=O)[C@@H](Cc1ccc2ccccc2c1)NC(=O)[C@@H](Cc1ccc(F)cc1)NC(=O)[C@@H]1CCCN1C(C)=O`: the ED50 in the experiment with Rattus norvegicus [1] came to 3.4 ug injection-1.

Consider `CC(C)C[C@H](NC(=O)[C@@H](Cc1ccc2ccccc2c1)NC(=O)[C@H](Cc1ccc(O)cc1)NC(=O)[C@H](CO)NC(=O)[C@@H](Cc1ccc2ccccc2c1)NC(=O)[C@@H](Cc1ccc(F)cc1)NC(=O)[C@@H]1CCCN1C=O)C(=O)N[C@@H](CCCN=C(N)N)C(=O)N1CCC[C@H]1C(=O)NCC(N)=O`, for which the figures for the ED50 in the experiment on Rattus norvegicus [2] and with Rattus norvegicus [1] were 4.4 ug injection-1 and 3 ug injection-1, respectively.

With `CC(=O)N[C@H](C(=O)N[C@H](Cc1ccc(F)cc1)C(=O)N[C@H](Cc1ccc2ccccc2c1)C(=O)N[C@@H](CO)C(=O)N[C@@H](Cc1ccc(O)cc1)C(=O)N[C@H](Cc1ccc2ccccc2c1)C(=O)N[C@@H](CC(C)C)C(=O)N[C@@H](CCCN=C(N)N)C(=O)N1CCC[C@H]1C(=O)NCC(N)=O)[C@@H](C)O`, the figures for the ED50 in the experiment on Rattus norvegicus [2] and in the experiment with Rattus norvegicus [1] were 4.5 ug injection-1 and 7 ug injection-1, respectively.

On to `CC(=O)N1CCC[C@H]1C(=O)N[C@H](Cc1ccc(F)cc1)C(=O)N[C@H](Cc1ccccc1)C(=O)N[C@@H](CO)C(=O)N[C@@H](Cc1ccc(O)cc1)C(=O)N[C@H](Cc1ccc2ccccc2c1)C(=O)N[C@@H](CC(C)C)C(=O)N[C@@H](CCCN=C(N)N)C(=O)N1CCC[C@H]1C(=O)NCC(N)=O`, for which, in the experiment with Rattus norvegicus [1], the ED50 is 12.2 ug injection-1.

Turning to `CC(C)C[C@H](NC(=O)[C@@H](Cc1ccc2ccccc2c1)NC(=O)[C@H](Cc1ccc(O)cc1)NC(=O)[C@H](CO)NC(=O)[C@@H](Cc1ccc2ccccc2c1)NC(=O)[C@@H](Cc1ccc(F)cc1)NC(=O)[C@H](COCc1ccccc1)NC(=O)OC(C)(C)C)C(=O)N[C@@H](CCCN=C(N)N)C(=O)N1CCC[C@H]1C(=O)NCC(N)=O`, the ED50 with Rattus norvegicus [1] was 400 ug injection-1.

Take `CC(=O)N[C@@H](CO)C(=O)N[C@H](Cc1ccc(F)cc1)C(=O)N[C@H](Cc1ccc2ccccc2c1)C(=O)N[C@@H](CO)C(=O)N[C@@H](Cc1ccc(O)cc1)C(=O)N[C@H](Cc1ccc2ccccc2c1)C(=O)N[C@@H](CC(C)C)C(=O)N[C@@H](CCCN=C(N)N)C(=O)N1CCC[C@H]1C(=O)NCC(N)=O`: the ED50 with Rattus norvegicus [2] is listed as 1.4 ug injection-1; in the experiment on Rattus norvegicus [1], 4.3 ug injection-1.

As to `CC(=O)N1CCC[C@H]1C(=O)N[C@H](Cc1ccc(Cl)cc1)C(=O)N[C@H](Cc1ccccc1)C(=O)N[C@@H](CO)C(=O)N[C@@H](Cc1ccc(O)cc1)C(=O)N[C@H](Cc1ccc2ccccc2c1)C(=O)N[C@@H](CC(C)C)C(=O)N[C@@H](CCCN=C(N)N)C(=O)N1CCC[C@H]1C(=O)NCC(N)=O`, in the experiment on Rattus norvegicus [1], the ED50 is recorded as 5.6 ug injection-1.

On to `CC(=O)N[C@H](Cc1ccccc1)C(=O)N[C@H](Cc1ccc(Cl)cc1)C(=O)N[C@H](Cc1c[nH]c2ccccc12)C(=O)N[C@@H](CO)C(=O)N[C@@H](Cc1ccc(O)cc1)C(=O)N[C@H](Cc1c[nH]c2ccccc12)C(=O)N[C@@H](CC(C)C)C(=O)N[C@@H](CCCN=C(N)N)C(=O)N1CCC[C@H]1C(=O)NCC(N)=O`, for which the ED50 came out at 74 ug injection-1 with Rattus norvegicus [2] and 160 ug injection-1 in the experiment on Rattus norvegicus [1].

Consider `CCNC(=O)[C@@H]1CCCN1C(=O)[C@H](CCCN=C(N)N)NC(=O)[C@H](CC(C)C)NC(=O)[C@@H](CCCN=C(N)N)NC(=O)[C@H](Cc1ccc(O)cc1)NC(=O)[C@H](CO)NC(=O)[C@@H](Cc1ccc2ccccc2c1)NC(=O)[C@@H](Cc1ccc(Cl)cc1)NC(=O)[C@@H]1CCCN1C(C)=O`, for which the ED50 in the experiment with Rattus norvegicus [1] stood at 14 ug injection-1.

Take `CC(=O)N[C@H](Cc1ccc(Cl)cc1)C(=O)N[C@H](Cc1ccc(Cl)cc1)C(=O)N[C@H](Cc1c[nH]c2ccccc12)C(=O)N[C@@H](CO)C(=O)N[C@@H](Cc1ccc(O)cc1)C(=O)N[C@H](CCCN=C(N)N)C(=O)N[C@@H](CC(C)C)C(=O)N[C@@H](CCCN=C(N)N)C(=O)N1CCC[C@H]1C(=O)N[C@H](C)C(N)=O` (Ac-[dPhe(4-Cl)][dPhe(4-Cl)][dW]SY[dR]LRP[dA]-NH2): the ED50 with Rattus norvegicus [2] was determined as 1.2 µg injection-1; with Rattus norvegicus [1], 1.8 ug injection-1; in the experiment filed under Rattus norvegicus [3] it was 5 µg; in the experiment filed under Rattus norvegicus [4], 1.2 µg.

In turn, `CC(=O)N1CCC[C@H]1C(=O)N[C@H](Cc1ccc(F)cc1)C(=O)N[C@H](Cc1ccc2ccccc2c1)C(=O)N[C@@H](CO)C(=O)N[C@@H](Cc1ccc(O)cc1)C(=O)N[C@H](Cc1ccc(N)cc1)C(=O)N[C@@H](CC(C)C)C(=O)N[C@@H](CCCN=C(N)N)C(=O)N1CCC[C@H]1C(=O)NCC(N)=O` returned an ED50 in the experiment with Rattus norvegicus [1] of 72 ug injection-1.

In turn, `CC(=O)N[C@H](Cc1ccc2ccccc2c1)C(=O)N[C@H](Cc1ccc(F)cc1)C(=O)N[C@H](Cc1ccc2ccccc2c1)C(=O)N[C@@H](CO)C(=O)N[C@@H](Cc1ccc(O)cc1)C(=O)N[C@H](CCCN=C(N)N)C(=O)N[C@@H](CC(C)C)C(=O)N[C@@H](CCCN=C(N)N)C(=O)N1CCC[C@H]1C(=O)NCC(N)=O` showed an ED50 in the experiment on Rattus norvegicus [1] of 16 ug injection-1.

In the case of `CC(=O)N[C@H](Cc1ccc2ccccc2c1)C(=O)N[C@H](Cc1ccc(F)cc1)C(=O)N[C@H](Cc1c[nH]c2ccccc12)C(=O)N[C@@H](CO)C(=O)N[C@@H](Cc1ccc(O)cc1)C(=O)N[C@H](CCCN=C(N)N)C(=O)N[C@@H](CC(C)C)C(=O)N[C@@H](CCCN=C(N)N)C(=O)N1CCC[C@H]1C(=O)NCC(N)=O` (Ac-[d2Nal][dPhe(4-F)][dW]SY[dR]LRPG-NH2), the results for the ED50 in the experiment on Rattus norvegicus [1], in the experiment filed under Rattus norvegicus [3] and in the experiment filed under Rattus norvegicus [4] were 2.4 ug injection-1, 9 µg and 1.1 µg, respectively.

In turn, `CC(=O)N[C@H](Cc1ccc(Cl)cc1)C(=O)N[C@H](Cc1ccc(Cl)cc1)C(=O)N[C@H](Cc1ccc2ccccc2c1)C(=O)N[C@@H](CO)C(=O)N[C@@H](Cc1ccc(O)cc1)C(=O)N[C@H](Cc1ccc2ccccc2c1)C(=O)N[C@@H](CC(C)C)C(=O)N[C@@H](CCCN=C(N)N)C(=O)N1CCC[C@H]1C(=O)NCC(N)=O` came in with an ED50 with Rattus norvegicus [1] of 400 ug injection-1.

As for `CC(=O)N1CCC[C@H]1C(=O)N[C@H](Cc1ccc(F)cc1)C(=O)N[C@H](Cc1ccc2ccccc2c1)C(=O)N[C@@H](CO)C(=O)N[C@@H](Cc1ccc(O)cc1)C(=O)N[C@H](Cc1ccc2ccccc2c1)C(=O)N[C@@H](CC(C)C)C(=O)N[C@@H](CCCN=C(N)N)C(=O)N1CCC[C@H]1C(=O)NCC(N)=O` (stereo in doubt; 7), the ED50 in the experiment with Rattus norvegicus [2] turned out to be 4 µg; in the experiment with Rattus norvegicus [1], 2.2 ug injection-1; in the experiment listed under Rattus norvegicus [3], 140 µg; in the experiment listed under Rattus norvegicus [5], 35 ug injection-1.

Consider `CC(=O)N1CCC[C@H]1C(=O)N[C@H](Cc1ccc(Cl)cc1)C(=O)N[C@H](Cc1ccc2ccccc2c1)C(=O)N[C@@H](CO)C(=O)N[C@@H](Cc1ccc(O)cc1)C(=O)N[C@H](Cc1ccc2ccccc2c1)C(=O)N[C@@H](CC(C)C)C(=O)N[C@@H](CCCN=C(N)N)C(=O)N1CCC[C@H]1C(=O)NCC(N)=O`, for which the results for the ED50 in the experiment with Rattus norvegicus [2] and with Rattus norvegicus [1] were 3.6 ug injection-1 and 4.8 ug injection-1, respectively.
